# According to PMC4618645 (Pharmacology Research & Perspectives, 2015):
# Where “and” joins values, the source holds several entries; their conditions need not be identical. Equal entries are not always repeated. Entries after “also recorded” stand apart in the source; their conditions may differ. Where two headings read alike, the source gives them in different places.
# Columns and labels:
# [1] = biological target: T1, CYP2C in rat liver microsomes (CYP2C11) (Rattus norvegicus, UniProt P08683); format: biochemical
# T1 sequence (P08683 1-500): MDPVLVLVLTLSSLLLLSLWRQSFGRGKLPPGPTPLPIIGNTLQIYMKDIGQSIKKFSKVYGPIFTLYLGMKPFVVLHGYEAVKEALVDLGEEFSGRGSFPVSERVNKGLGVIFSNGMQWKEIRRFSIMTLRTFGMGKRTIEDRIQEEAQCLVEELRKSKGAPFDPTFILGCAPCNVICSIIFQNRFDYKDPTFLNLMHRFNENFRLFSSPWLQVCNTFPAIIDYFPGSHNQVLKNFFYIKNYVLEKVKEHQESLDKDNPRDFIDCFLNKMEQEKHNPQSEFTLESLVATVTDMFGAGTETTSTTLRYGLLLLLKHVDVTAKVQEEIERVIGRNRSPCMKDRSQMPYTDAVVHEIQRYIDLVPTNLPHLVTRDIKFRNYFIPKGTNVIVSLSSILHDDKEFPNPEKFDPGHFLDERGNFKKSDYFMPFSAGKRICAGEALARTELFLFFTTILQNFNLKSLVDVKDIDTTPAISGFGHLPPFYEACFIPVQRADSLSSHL
# [2] = biological target: CYP2C9 (Homo sapiens, UniProt P11712); format: biochemical; conditions: human liver microsomes, pH 7.4, probe diclofenac (100 μmol/L), diclofenac hydroxylation
# [3] = system: rat CYP2C (rat liver microsomes); format: biochemical
# Summary of the method: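 Rat liver microsomes (0.5 mg protein/mL) with 1 mmol/L NADPH in 100 mmol/L phosphate (pH 7.4), 37°C. Test compound in DMSO (20 μmol/L final) versus DMSO reference. Difference spectra (400–500 nm) were taken at 0–120 min, tracking A459 minus A500. Parent and catechol metabolites were quantified in parallel by HPLC of methanol-quenched aliquots taken at the same times. Mean ± SD, at least duplicates.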
# [4] = biological target: T2, recombinant rat CYP2C11 (Rattus norvegicus, UniProt P08683); assay: Sesamin-induced difference spectrum of recombinant rat CYP2C11; format: biochemical; conditions: recombinant rat CYP2C11, NADPH, 20 μmol/L sesamin
# T2 sequence (P08683 1-500): T1 sequence (P08683 1-500)
# Summary of the method: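 Recombinant rat CYP2C11 from baculovirus-infected insect cells (50 pmol/mL) with 1 mmol/L NADPH in 100 mmol/L phosphate (pH 7.4) at 37°C. Test compound in DMSO (20 μmol/L final) went into the sample cuvette and an equal volume of DMSO into the reference. Difference spectra were recorded over 400–500 nm after 7 and 60 min incubation.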
# [5] = Pharmacokinetics of diclofenac in rats after 3 days administration of sesamin; format: in vivo, rat; conditions: for AUC(0-t) / Cmax / Tmax / half-life: rat, plasma, po, 10 mg/kg; for AUC(0-t): AUC0–24 h; for AUC(0-t) / Cmax / Tmax: diclofenac 10 mg/kg bw intragastric; for half-life: t1/2, diclofenac 10 mg/kg bw intragastric
# [6] = format: in vivo, rat; conditions: rats
# [7] = Plasma concentration of sesamin in rats; format: in vivo; conditions: rat, po, 100 mg/kg
# Summary of the method: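 Test compound in corn oil was given intragastrically by feeding needle. The organic phase was dried and the residue taken up in 100 μL acetonitrile. HPLC: methanol/0.05% TFA gradient, fluorescence ex 298/em 325 nm; mean ± SD, n = 12.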
# [8] = Hepatic sesamin concentration in rats; format: in vivo; conditions: rat, liver, oral, 100 mg/kg
# [9] = system: rat CYP2C; format: in vivo; conditions: rats, sesamin 0, 10, 100 mg/kg bw for 7 days
# Summary of the method: (§1)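 Male Sprague–Dawley rats were acclimated for 7 days before dosing. Liver microsomes: liver rinsed in ice-cold saline, homogenized in four volumes of ice-cold 1.15% KCl, spun at 10,000g for 20 min, then the supernatant at 100,000g for 60 min. The pellet was resuspended in 20 mmol/L phosphate buffer (pH 7.4) with 1.15% KCl. Protein was measured by bicinchoninate assay.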
# [10] = system: CYP2C-mediated diclofenac hydroxylation activity; format: in vivo, rat; conditions: rats, sesamin 0, 10, 100 mg/kg bw for 7 days
# Summary of the method: as §1
# [11] = Estimation of the maximum inlet concentration to the liver; design: species or system human; conditions: for absorption rate constant: assumed, roughly estimated from the data by Tomimori et al. [2013]; for maximum inlet concentration to the liver: humans, following the 50 mg oral dose, eqn. 1
# [12] = humans, sesamin supplement 50 mg/day for 28 days; ref Tomimori et al. [2013]; cited from earlier work
# [13] = assumed; ref Moazzami et al. [2007]; cited from earlier work
# [14] = system: CYP2C9; conditions: cited from earlier work
# [15] = system: CYP2D6; conditions: CYP2D6 with MDMA in human liver microsomes; ref Heydari et al. [2004]; cited from earlier work
# [16] = system: CYP2D6; conditions: humans; ref O'Mathuna et al. [2008]; cited from earlier work
# [17] = after sesamin 10 mg/kg bw for 3 days
# [18] = after sesamin 100 mg/kg bw for 3 days
# [19] = control (0 mg/kg bw sesamin for 3 days)
# CYP2C9 (Homo sapiens, UniProt P11712), sequence (P11712 whole entry): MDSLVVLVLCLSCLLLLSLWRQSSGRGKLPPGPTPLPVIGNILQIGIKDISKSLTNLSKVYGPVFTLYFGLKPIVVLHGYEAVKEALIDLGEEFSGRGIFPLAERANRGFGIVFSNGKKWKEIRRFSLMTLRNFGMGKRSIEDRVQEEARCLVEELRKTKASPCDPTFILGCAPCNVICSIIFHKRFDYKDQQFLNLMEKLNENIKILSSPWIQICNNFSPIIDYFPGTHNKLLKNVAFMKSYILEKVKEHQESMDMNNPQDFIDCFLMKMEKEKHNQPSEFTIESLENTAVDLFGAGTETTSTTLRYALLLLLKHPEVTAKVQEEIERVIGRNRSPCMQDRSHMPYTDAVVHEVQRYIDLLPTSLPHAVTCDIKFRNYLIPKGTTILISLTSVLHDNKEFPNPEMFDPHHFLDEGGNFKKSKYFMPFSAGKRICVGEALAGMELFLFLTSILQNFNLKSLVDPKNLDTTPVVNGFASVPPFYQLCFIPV
structure (smiles),measurement,setting,value
c1cc2c(cc1[C@H]1OC[C@H]3[C@@H]1CO[C@@H]3c1ccc3c(c1)OCO3)OCO2 [sesamin],kinact,[1],0.00132 s⁻¹
same,inhibition of 4'- and 5-hydroxylation activities toward diclofenac,"[1]; rat liver microsomes, sesamin 0-50 μmol/L, preincubation 0, 5, 10 min",time- and concentration-dependently inhibited
same,kinact/KI,[1]; read-out: kinact/Ki app,48.3 M⁻¹ s⁻¹
same,kinact,[2],0.00217 s⁻¹
same,kinact/KI,[2],96.7 M⁻¹ s⁻¹
same,half-life time of the MI complex of sesamin,[3]; rat liver microsomes,0.167 h
same,time to disappearance of the 459 nm peak after the termination of the metabolism,[3]; rat liver microsomes,≤ 30 min
same,conversion of sesamin to SC-2 via SC-1,"[3]; rat liver microsomes 0.5 mg/mL, 20 μmol/L sesamin, at 60 min",almost all of sesamin was converted to SC-2 via SC-1
same,peak of sesamin-induced difference spectrum (MI complex),"[3]; rat liver microsomes, NADPH, 20 μmol/L sesamin, 37°C",459 nm
same,peak of sesamin-induced difference spectrum (MI complex),[4],459 nm
same,"effect of sesamin on pharmacokinetic parameters of diclofenac (Cmax, Tmax, AUC)","[5]; sesamin 0, 10, 100 mg/kg bw for 3 days, then diclofenac 10 mg/kg bw",No significant differences
same,effect of sesamin on the diclofenac pharmacokinetics,"[6]; sesamin 0, 10, 100 mg/kg bw and diclofenac 10 mg/kg bw simultaneously",no significant effects
same,Cmax,[7],33 ng/mL and 94 nM
same,Tmax,[7],1.2 ± 0.6 h
same,concentration at 1 h,[8],390 ng/g and 1.1 µM
same,expression of CYP2C protein in liver microsomes,[9],no significant differences; also recorded: no remarkable change
same,diclofenac hydroxylation activity in liver microsomes,[10],no significant effects; also recorded: no significant differences; also recorded: no remarkable change
same,absorption rate constant,[11],0.5 h⁻¹
same,maximum inlet concentration to the liver,[11],130 nmol/L
same,accumulation after repeated administration,[12],did not detect the accumulation; also recorded: no accumulation
same,fraction absorbed,[13],30%
same,kinact,"[14]; CYP2C9 with sesamin in human liver microsomes, ref Yasuda et al. [2010]",0.13 min⁻¹
"CNC(C)Cc1ccc2c(c1)OCO2 (centres unmarked) [MDMA, 3,4-Methylenedioxymethamphetamine]",kinact,[15],0.12 to 0.26 min⁻¹
same,increase of dextromethorphan AUC0-8 h when administered with MDMA,[16],approximately 10 fold
same,increase of dextromethorphan AUC after MDMA administration,[16],approximately 10 fold
same,increase of dextromethorphan Cmax after MDMA administration,[16],approximately 10 fold
c1cc2c(cc1[C@H]1OC[C@H]3[C@@H]1CO[C@@H]3c1ccc3c(c1)OCO3)OCO2 [episesamin],absorption rate constant,[11],1.5 h⁻¹
same,maximum inlet concentration to the liver,[11],410 nmol/L
same,accumulation after repeated administration,[12],did not detect the accumulation; also recorded: no accumulation
same,kinact/Ki value for recombinant human CYP2C9 relative to sesamin,"[14]; recombinant human CYP2C9, ref previous studies of the authors",five times smaller
same,kinact/Ki app for CYP2C9 relative to sesamin,[14]; ref Yasuda et al. [2012],approximately one-fifth
O=C(O)Cc1ccccc1Nc1c(Cl)cccc1Cl [diclofenac],AUC(0-t),[5]; [17],4620 ng·h/mL
same,AUC(0-t),[5]; [18],6930 ng·h/mL
same,AUC(0-t),[5]; [19],4880 ng·h/mL
same,Cmax,[5]; [17],1200 ± 500 ng/mL
same,Cmax,[5]; [18],1300 ± 600 ng/mL
same,Cmax,[5]; [19],1800 ± 800 ng/mL
same,Tmax,[5]; [17],7 min
same,Tmax,[5]; [18],7.2 min
same,Tmax,[5]; [19],5.4 min
same,half-life,[5]; [17],14.8 ± 9.3 h
same,half-life,[5]; [18],11.1 ± 6.8 h
same,half-life,[5]; [19],10.6 ± 2.9 h
same,AUC(0-t),"[6]; rat, plasma, po, 10 mg/kg, AUC0–24 h, diclofenac 10 mg/kg bw intragastric, control (0 mg/kg bw sesamin at same time)",5480 ng·h/mL
same,Cmax,"[6]; rat, plasma, po, 10 mg/kg, Cmax, diclofenac 10 mg/kg bw intragastric, control (0 mg/kg bw sesamin at same time)",2100 ± 1700 ng/mL
same,Tmax,"[6]; rat, plasma, po, 10 mg/kg, Tmax, diclofenac 10 mg/kg bw intragastric, control (0 mg/kg bw sesamin at same time)",5.6 min
same,half-life,"[6]; rat, plasma, po, 10 mg/kg, t1/2, diclofenac 10 mg/kg bw intragastric, control (0 mg/kg bw sesamin at same time)",9.8 ± 5.1 h
